A selection: hits, their analogues and other compounds. The true share with any hit is near 1.4%.
UBC9 SUMO inh = inhibitors of in vitro SUMOylation cascade, primary screen, biochemical, HTRF, uHTS; HTRF SUMOylation assay, SAE1/SAE2 + UBC9; actives 0.36% (n = 290,000); inhibition, % at 35 µM; in the data active = inhibition above about 50%, passing the limit was not always enough
Target sequence (P63279 whole entry, looked up): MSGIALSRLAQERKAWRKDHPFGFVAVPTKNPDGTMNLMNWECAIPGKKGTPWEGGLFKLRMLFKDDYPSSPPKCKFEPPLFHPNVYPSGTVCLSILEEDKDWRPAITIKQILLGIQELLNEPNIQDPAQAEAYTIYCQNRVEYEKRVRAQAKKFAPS
HKDC1 inhibitor = HKDC1 hexokinase inhibitors, primary screen, biochemical, fluorescence, uHTS. Q2TB90. recombinant HKDC1, G6PDH/diaphorase resazurin coupled fluorescence. inhibition, % at 20 µM. actives 0.16% (n = 340,000). AID 493160, 2011;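 active = inhibition above about 35% when tested at 20 µM, limit read from the data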;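 note: plate controls were DMSO wells with enzyme for no effect and DMSO wells lacking enzyme for full effect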
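Test system: Recombinant HKDC1 (HK5) hexokinase enzyme, produced in-house | Input: HKDC1 at 5 µg/mL | Buffer or medium: Tris pH 8.0 buffer with MgCl2, Tween-20, BSA, BME | Schedule: 90 min reaction incubation at room temperature, dark | Technique: Resazurin-to-resorufin fluorescence via G6PDH and diaphorase coupling, 525/613 nm | Controls: DMSO wells with and without enzyme mix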
Apaf1 inhib = inhibitors of human Apaf-1 apoptosome, primary screen, biochemical, DEVD-Rh110 fluorescence, uHTS | inhibition, % at 20 µM | reconstituted apoptosome caspase-3 activity | Apoptotic protease-activating factor 1 (Homo sapiens), O14727 | actives 0.71% (n = 330,000); active = inhibition of at least 40% at 20 µM;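 note: plate controls were DMSO wells for no effect and DEVD-CHO caspase inhibitor wells for full effect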
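Material: reconstituted apoptosome with Apaf-1, cytochrome c, caspase-9, procaspase-3, dATP; medium: pH 7.5 Hepes buffer with CHAPS, BSA, DTT; also added: cytochrome c and DEVD-Rh110 substrate; timing: 30 min plus 50 min, RT; signal: Rh110 fluorescence intensity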
Redox H2O2 prof = compounds producing H2O2 with reducing agent – biochemical, NIH compound library profiling, artefact control for MLSCN library redox annotation, primary screen | DTT-dependent redox cycling H2O2, phenol red/HRP absorbance; 100% = 100 µM peroxide control, 0% = buffer | activation, % at 10 µM | actives 0.03% (n = 200,000) | AID 878, 2007;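 active = activation of at least 50% relative to the plate's high and low controls in the primary single-dose screen; inactive = activation below 50%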;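 note: compound incubated with DTT at 0.8 mM final as the reducing agent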
GSTO1 inh = inhibitors of recombinant GSTO1, primary screen, counter-screen for RBBP9 inhibitor project, biochemical, fluorescence polarization; activity-based probe fluorescence polarization; inhibition, % at 5.96 µM; actives 1.1% (n = 300,000); Glutathione S-transferase omega-1 (Homo sapiens), P78417;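 active = inhibition above the campaign mean inhibition plus 3 SD, cut at about 35% in these data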;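 note: 0% = GSTO1-1 with DMSO and 100% = wells lacking GSTO1-1 enzyme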
Target sequence (P78417 whole entry, looked up): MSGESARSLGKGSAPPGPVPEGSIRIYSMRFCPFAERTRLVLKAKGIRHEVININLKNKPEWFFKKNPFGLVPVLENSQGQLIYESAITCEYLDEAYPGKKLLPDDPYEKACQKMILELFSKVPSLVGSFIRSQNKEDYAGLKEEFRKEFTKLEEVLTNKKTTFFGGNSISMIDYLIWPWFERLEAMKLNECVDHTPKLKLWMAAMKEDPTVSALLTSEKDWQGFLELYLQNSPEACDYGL
Apaf-1 inh conf2 = Apaf-1 inhibitors, single-dose retest, confirmation, biochemical, fluorescence, DEVD-Rh110, 20 µM; shares compounds with Apaf1 inhib; reconstituted apoptosome, caspase-3 DEVD-Rh110 fluorescence; inhibition, % at 20 µM; actives 25% (n = 1,800); AID 504614, 2011;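 active = mean inhibition of at least 40% at 20 µM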;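 note: plate controls were DMSO wells for no effect and DEVD-CHO caspase inhibitor control wells for full effect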
Rh110 quench = Rh110 fluorescence interference by putative Apaf-1 inhibitors, confirmation, artefact control for Apaf-1 inhibitor project, biochemical, 20 µM; 1,800 tested, under 10 active; activation (fluorescence interference), % at 20 µM; AID 504615, 2011; quenched caspase reaction; shares compounds with Apaf1 inhib;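 active = signal rise of 40% or more at 20 µM, treated as a fluorescence artifact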
Apaf1 inh interf = fluorescence interference of Apaf-1 inhibitor hits, dose response, artefact control for Apaf-1 inhibitor project | shares compounds with Apaf1 inhib | fluorescence interference counterscreen, Apaf-1 assay format | IC50, µM | 460 tested, under 10 active; call rule not given here
* hit, by the source's call; x = no result given.

SMILES	UBC9 SUMO inh	HKDC1 inhibitor	Apaf1 inhib	Redox H2O2 prof	GSTO1 inh	Apaf-1 inh conf2	Rh110 quench	others
CCN(CC(=O)Nc1ccccc1OC)C(=O)CN1C(=O)NC(C)(c2ccc(C)cc2)C1=O (configuration not stated)	x	0.6	1.4	x	x	x	x
Cc1ccc(C(=O)NCC(=O)N2CCCCCCC2)cc1	x	-6.6	60.6*	x	x	38.2	5.3
CNC(=O)C(=O)NCC1OCCN1S(=O)(=O)c1ccc(OC)c(OC)c1 (configuration not stated)	13.3	-1.9	-5.8	x	4.1	x	x
CCOc1ccc(N(CC(=O)Nc2ccc(C)c(Cl)c2)S(C)(=O)=O)cc1	-4.7	0.0	18.8	x	-0.5	x	x
C#CCOCCOCCOCCNc1nc(N2CCN(C(=O)CCCCCCCCCCNC(=O)[C@H]([C@@H](C)CC)n3cc(CCCCCN)nn3)CC2)nc(N2CCN(C(=O)CCCCCCCCCCNC(=O)[C@H](CCCCN)n3cc(CCCC(=O)O)nn3)CC2)n1	x	-6.2	55.7*	x	4.5	28.0	20.5
Cc1cccc(CC(=O)NCCn2c(C)cc3ccccc32)c1	15.7	-2.3	41.0*	-0.8	3.7	15.4	12.4
CCCCCCCCCCOC(=O)Cn1c(COc2cccc(C)c2)[n+](C)c2ccccc21	19.8	-8.4	79.4*	x	5.4	77.3*	33.5	Apaf1 inh interf=>100
C#CCOCCOCCOCCNc1nc(N2CCN(C(=O)CCCCCCCCCCNC(=O)[C@@H](CCSC)n3cc(CCO)nn3)CC2)nc(N2CCN(C(=O)CCCCCCCCCCNC(=O)[C@H](CCSC)n3cc(CCO)nn3)CC2)n1	x	3.5	27.6	x	-19.6	x	x
O=C(NC1=C(Nc2ccc(Cl)cc2)C(=O)c2ccccc2C1=O)c1ccccc1	19.5	4.7	53.5*	-0.5	32.0	41.9*	-4.7	Apaf1 inh interf=>100
CCCN(CC(=O)Nc1ccccc1C)C(=O)c1sc2ccccc2c1Cl	x	-4.4	60.6*	x	x	44.0*	12.1	Apaf1 inh interf=>100
O=C(CSc1ncn[nH]1)Nc1ccc(Cl)c(S(=O)(=O)N2CCOCC2)c1	-2.5	1.4	7.0	-0.5	-1.2	x	x
COC(=O)C1=C(C)N(Cc2ccccc2)C(=NCC(C)C)N[C@H]1c1cccc(C(F)(F)F)c1	x	3.5	58.0*	x	x	12.8	3.8
COC(CNC(=O)c1ccc2c(c1)ncn2-c1cccc(C)c1)OC	3.8	-2.2	0.4	x	0.9	x	x
COC(=O)C1=C(C)N(Cc2ccccc2)C(=S)N[C@H]1c1cccc(C(F)(F)F)c1	x	3.8	14.4	x	x	x	x
CCCCCCCCCCOC(=O)Cn1c(COc2ccc(Cl)cc2)[n+](C)c2ccccc21	8.2	-7.0	84.5*	x	6.0	90.4*	23.8	Apaf1 inh interf=>100
Cc1ccc(-c2noc(CSc3nnc(-c4ccncc4)n3-c3ccc(C)cc3)n2)cc1	-7.7	1.2	4.1	1.9	8.7	x	x
CCCCn1c(N)c(N(Cc2ccccc2OC)C(=O)c2cc(CC)c(C)s2)c(=O)[nH]c1=O	x	0.1	18.3	x	x	x	x
Cc1ccc(NS(=O)(=O)c2cc(NC(=O)C(C)Oc3ccccc3)ccc2C)c(C)c1 (configuration not stated)	-23.6	3.7	7.8	0.2	2.0	x	x
CC(C)(C)C(=O)[C@@H]1[C@@H]2C(=O)N(Cc3ccccc3)C(=O)[C@@H]2[C@H]2c3ccccc3C=CN12	-2.3	x	x	1.6	x	x	x
CCCCCCCCCCOC(=O)Cn1c(COc2ccccc2C)[n+](C)c2ccccc21	15.5	-0.5	80.8*	x	0.9	83.0*	24.7	Apaf1 inh interf=>100
O=C(COc1coc(CN2CCN(c3ccccc3F)CC2)cc1=O)NCC1CCCO1 (configuration not stated)	x	-1.5	-6.3	x	6.1	x	x
COc1ccc(S(=O)(=O)N2CCCCC2)cc1NC(=O)CNc1ccc(F)cc1C	x	0.0	9.5	x	x	x	x
